# MrgX1 allo act – human MrgX1 positive allosteric modulation, primary screen; Q96LB2; MrgX1-HEK293, Fluo-4 calcium flux, FDSS; active compounds read high; B-score at 10 µM; 310,000 compounds, 0.63% hits;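 active = plate-corrected calcium response at least 3 library SD above typical, normal starting fluorescence, not activating the receptor alone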;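 also: compound read alongside a low EC10 to EC30 dose of BAM8-22 agonist; peak minus trough fluorescence over baseline measured at the second addition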
# Target sequence (Q96LB2 whole entry, looked up): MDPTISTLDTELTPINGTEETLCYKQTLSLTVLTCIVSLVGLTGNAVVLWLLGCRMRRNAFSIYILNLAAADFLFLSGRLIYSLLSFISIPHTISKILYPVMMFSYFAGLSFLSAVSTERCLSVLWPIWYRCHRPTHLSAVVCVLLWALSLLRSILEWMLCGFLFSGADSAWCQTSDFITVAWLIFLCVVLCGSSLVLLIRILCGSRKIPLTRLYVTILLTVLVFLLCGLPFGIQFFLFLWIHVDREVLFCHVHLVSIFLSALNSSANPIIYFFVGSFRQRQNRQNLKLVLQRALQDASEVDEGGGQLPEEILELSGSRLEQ
# RGS4 block – human RGS4 inhibition. P49798. HEK293 M3R/RGS4 inducible, Fluo-4 calcium flux; active compounds read high; triggered by carbachol at its EC20. B-score at 10 µM. 310,000 compounds, 0.45% hits. AID 463165;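 active = B-score, a plate-corrected calcium signal, over three deviations above library mean, with baseline fluorescence within five deviations of library mean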;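 also: RGS4 expression induced by doxycycline in cells with stable M3 receptor; B-score is computed from the integrated fluorescence ratio over baseline after carbachol; higher B-score means a larger calcium signal and so more RGS4 inhibition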
# Target sequence (P49798 whole entry, looked up): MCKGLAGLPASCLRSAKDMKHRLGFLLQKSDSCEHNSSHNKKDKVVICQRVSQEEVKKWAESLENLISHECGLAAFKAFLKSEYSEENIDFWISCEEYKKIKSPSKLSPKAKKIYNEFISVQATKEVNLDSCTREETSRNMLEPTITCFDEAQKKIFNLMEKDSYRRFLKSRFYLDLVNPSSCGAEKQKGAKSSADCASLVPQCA
# MrgX1 agonist – activates human MrgX1 receptor signaling; Q96LB2; MrgX1-HEK293 cells, Fluo-4 calcium fluorescence, agonist mode; active compounds read high; B-score at 10 µM; 310,000 compounds, 0.44% hits; AID 588627;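 active = calcium response B-score plate-corrected fluorescence ratio at least 3 library SD, with starting fluorescence B-score inside 5 SD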
#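 Assay system: stable human MrgX1 HEK293 cell line. Quantity: 15,000 cells per well. Schedule: cells plated overnight, dye loaded 0.5 h 37 °C, 0.5 h room temperature. Detection: Fluo-4 NW calcium-flux fluorescence, kinetic read. Read-out basis: peak-minus-minimum fluorescence over baseline, converted to B scores. Control set: positive and negative control wells on each plate.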
# MrgX1 antagonist – human MrgX1 receptor antagonism, primary screen; MRGX1-HEK293 calcium flux, Fluo-4, BAM8-22 antagonism; active compounds read low; AID 588676; 310,000 compounds, 1.3% hits; B-score at 10 µM; Q96LB2;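 active = calcium-response B-score plate-corrected more than 3 library SD below zero, starting fluorescence within 5 deviations, no agonist response on first addition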;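 also: peak minus trough fluorescence over baseline after final BAM8-22 challenge near maximal dose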
# RGS4 act – potentiators or activators of RGS4. B-score at 10 µM. 310,000 compounds, 0.92% hits. HEK293 M3R/inducible RGS4, carbachol calcium flux Fluo4; active compounds read low;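 active = B-score of the integrated calcium signal more than 4 SD below the library mean, with starting fluorescence not abnormally high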;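 also: negative B-score means reduced calcium response which marks RGS4 activation or potentiation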
#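 Test system: HEK293 cells with stable M3R and inducible RGS4; also added: carbachol at ECmax as muscarinic agonist stimulus; schedule: dye loading 30 min 37 °C, buffer rest 30 min RT; technique: kinetic calcium fluorescence imaging with Fluo4-AM dye, 2 µM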
# RGS4 activ val – RGS4 activation, validation assay; AID 602282; inhibition, % at 10 µM; 1,100 compounds, 89% hits; HEK293 M3R/RGS4 inducible, carbachol calcium flux Fluo4; shares compounds with RGS4 act;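 active = inhibition above 3 SD of the buffer control wells, cut at about 41% in these data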;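 also: signal is the integrated peak-minus-minimum Fluo4 fluorescence over baseline ratio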
# RGS4 act ctr – counter-screen for RGS4 activators: effect in non-induced cells; shares compounds with RGS4 act; HEK293 M3R non-induced RGS4, Fluo4 calcium flux; after carbachol challenge at its EC90; inhibition, % at 10 µM; 1,100 compounds, 82% hits; AID 602283;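 active = inhibition exceeding 3 SD of buffer-only control wells, cut at about 26% in these data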;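 also: percent drop in integrated peak-minus-baseline over baseline Fluo4 ratio after carbachol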
# * = called active by the depositor; i = inactive; nt = not tested or not shown. Most compounds without a hit are left out; they make up all but 3.5% or so of the library.
SMILES,MrgX1 allo act,RGS4 block,MrgX1 agonist,MrgX1 antagonist,RGS4 act,RGS4 activ val,RGS4 act ctr
O=C(CN1CCCCCC1)N1c2ccccc2Sc2ccccc21,i,i,i,i,-11*,92*,92*
COc1ccccc1NC(=S)N1CCC(NC(=O)c2ccco2)CC1,i,i,i,i,i,nt,nt
S=c1[nH]nc(COc2ccc(Cl)cc2)n1-c1ccccc1,i,i,i,i,i,nt,nt
NC(=O)N=Nc1c2[nH]c3ccccc3nc-2c2ccccc12,i,i,i,i,-8.6*,56*,0
Cc1ccc(C)c(NC(=O)CN(C)C(=O)c2cccc(S(=O)(=O)N3CCN(Cc4ccccc4)CC3)c2)c1,i,i,i,i,i,nt,nt
N#C/C(=C\N1CCN(Cc2ccc3c(c2)OCO3)CC1)c1nc2ccccc2s1,i,i,i,i,i,nt,nt
O=C(C[n+]1ccccc1)N1c2ccccc2Sc2ccccc21,i,i,i,i,-12*,93*,96*
CCCOC(=O)c1ccc(Oc2coc3c(CN(CC)CC)c(O)ccc3c2=O)cc1,i,i,i,i,-8.6*,nt,nt
COc1ccc(-c2nc(-c3ccc(O)cc3O)cs2)cc1OC,nt,i,nt,nt,-11*,78*,51*
CC(=O)Nc1ccc(S(=O)(=O)N2CCC(C(N)=O)(N3CCCCC3)CC2)cc1,i,i,i,i,i,nt,nt
CCOCCN1CCN(C2c3ccccc3CSc3ccccc32)CC1 (stereo not given),i,i,i,i,-13*,92*,90*
C=CCNC(=S)N(C1CCCCC1)C1CCCCC1,i,i,i,i,i,nt,nt
COc1ccc(OC)c(CCNC(=O)CC2(CC3=NS(=O)(=O)c4ccccc4N3)CCCC2)c1,i,i,i,i,i,nt,nt
Cc1nc2nc(SCC(=O)NCCCN3CCCC3)nn2c(C)c1Cc1ccccc1Cl,i,i,i,i,-8.2*,78*,42*
O=C(NCC1CCCO1)c1cc(C(=O)c2ccc(Cl)cc2Cl)c[nH]1 (stereo not given),i,i,i,i,i,nt,nt
CN(C)CCOC(C1CCCCC1)C1CCCCC1,i,i,i,i,-9.1*,90*,68*
COc1ccc(-c2cn[nH]c2-c2ccc(OCc3ccccc3)cc2O)cc1,i,i,i,i,-9.7*,0,0
Cc1ccc(NC(=O)CN(C)C(=O)c2cc(-c3ccco3)nc3ccccc23)cc1,i,i,i,i,-8.3*,61*,0
CC(=O)Nc1ccc(NC(=O)CSc2ncc(C(=O)Nc3ccc(Cl)cc3)c(=O)n2C)cc1,i,i,i,i,i,nt,nt
CC1=CC(C)(C)N(C(=O)CNC2CCCCC2)c2cc(C)ccc21,i,i,i,i,-8.5*,94*,97*
OCC(Cc1ccc2c(c1)OCO2)C(CO)Cc1ccc2c(c1)OCO2 (stereo not given),i,i,i,i,i,nt,nt
COCCSc1ccccc1C(=O)Nc1cc([N+](=O)[O-])ccc1OC,i,i,i,i,i,nt,nt
COc1ccc(NC(=O)CN(C)C(=O)c2cc(-c3ccc(OC)cc3)nc3ccccc23)cc1,i,i,i,i,-8.1*,54*,84*
O=C(CN1CCCCC1)Nc1ccccc1Oc1ccccc1,i,i,i,i,-8.2*,61*,84*
CCOC(=O)c1cnc(Nc2nc3ccccc3o2)nc1CSC(=S)N(CC)CC,i,i,i,i,i,nt,nt
SMILES,MrgX1 allo act,RGS4 block,MrgX1 agonist,MrgX1 antagonist,RGS4 act,RGS4 activ val,RGS4 act ctr
COCCn1c(-c2ccc(Br)cc2)nc2oc3cc(OC)ccc3c(=O)c2c1=O,i,i,i,i,-8.3*,0,0
CSc1ccc(C(=O)C2CCCN(Cc3ccc(N4CCNC4=O)cc3)C2)cc1 (stereo not given),i,i,i,i,-8*,91*,57*
Cc1c(OCC(=O)N(C)C)ccc2c3c(c(=O)oc12)CCCCC3,i,i,i,i,-7.9*,64*,32*
C[n+]1c2n(c3ccccc31)N=C(c1cc(C(C)(C)C)c(O)c(C(C)(C)C)c1)CS2,i,i,i,-8.6*,-13*,94*,83*
Cc1ccccc1OCCC(=O)N1CCN(S(=O)(=O)c2ccc(Cl)cc2)CC1,i,i,i,i,i,nt,nt
CCCCOc1ccc(S(=O)(=O)n2c(C)nc3ccccc32)cc1,i,i,i,i,-8.3*,93*,96*
Cn1c(=O)c2c(ncn2CCOc2ccc(F)cc2)n(C)c1=O,i,i,i,i,-8.9*,0,0
Cc1cc(C)c(C#N)c(SCC(O)COc2ccc(Br)cc2)n1 (stereo not given),i,i,i,i,-13*,94*,94*
Cc1cccc(C)c1NC(=O)CSc1nnc(C)n1CC1CCCO1 (stereo not given),i,i,i,i,i,nt,nt
Cn1c(SCc2c(Cl)cccc2Cl)nnc1-c1cccs1,i,i,i,i,-12*,74*,84*
CC(C)(C)CC(C)(C)NCC(O)COc1ccc2c(c1)CCC2 (stereo not given),i,i,i,i,-10*,92*,55*
O=C(O)[C@@H]1CCCN1S(=O)(=O)c1cccc2cccnc12,i,nt,i,i,nt,nt,nt
Cc1cc(C)c2c(CN3CCN(Cc4ccc5c(c4)OCO5)CC3)cc(=O)oc2c1C,i,i,i,i,-7.7*,76*,28*
CC1CCN(C2=NN3C(=N)/C(=C\c4ccc(OC(=O)c5ccco5)cc4)C(=O)N=C3S2)CC1,i,i,i,i,i,nt,nt
COc1ccc(C)cc1NC(=O)C1CCCN(S(=O)(=O)c2ccc3c(c2)CCCN3C(C)=O)C1 (stereo not given),i,i,i,i,i,nt,nt
CCCc1nnc(NC(=O)CCC(=O)N2CCCCC2CC)s1 (stereo not given),i,i,i,i,-7.8*,0,0
CCn1nc(C)c(CNC(=O)CC2C(=O)NCCN2CC(C)(C)C)c1C (stereo not given),i,i,i,i,i,nt,nt
CCOc1ccc(OCCC(=O)NNC(=O)c2ccccc2Cl)cc1,i,i,i,i,i,nt,nt
C=CCSc1nc2ccccc2c(=O)n1Cc1ccccc1,i,i,i,i,i,nt,nt
O=C1C=C(N2CCCCCC2)C2(CCCCC2)O1,i,i,i,i,-8.4*,66*,0
Cc1ccc(C)c(OCCC(=O)NCCc2ccc(S(N)(=O)=O)cc2)c1,i,i,i,i,i,nt,nt

# Screens: PubChem BioAssay, Johns Hopkins Ion Channel Center
